From PubChem BioAssay
Hits are enriched below; roughly 2.9% of the tested compounds scored in any of these assays.
CAL PDZ FP-1 = human CAL PDZ-peptide interaction inhibition | purified CAL PDZ, TMR-peptide fluorescence polarization, 1 h | AID 504414 | inhibition, % at 20 µM | 0.02% of 330,000 active;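 active = highest replicate inhibition of at least 40%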
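Assay system – tagged CAL PDZ protein CerCALP, purified · Timing – 1 h at RT · Compound – single point, 20 µM · Measured by – fluorescence polarization from S- and P-plane intensities, G-factor corrected · Evaluation – inhibition from polarization loss · Probe or stimulus – TMR reporter peptide T*-PRC34 · Buffer or medium – pH 7.4 phosphate-saline buffer, reducing agent, detergent, IgG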
ERAP1 inh = inhibitors of human ERAP1 aminopeptidase; Q9NZ08; recombinant ERAP1, Leu-AMC fluorescence, 60 min; inhibition, % at 10.7 µM; 0.15% of 340,000 active; AID 652197;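 active = mean replicate inhibition of at least 30%, or all replicates individually reaching that 30% level; inactive = mean below 30% and not every replicate reaching it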
DENV2 CPE = inhibitors of DENV2 cytopathic effect. 1.7% of 350,000 active. AID 651640. DENV2-infected cells, cytopathic effect rescue, plate reader. CPE inhibition, % at 9.99 µM; in the data active = CPE inhibition above about 20%, passing the limit was not always enough; inconclusive = no clear call, values can overlap the other calls; tested in BHK-21 cells
CAL PDZ FP-2 = inhibitors of human CAL PDZ peptide binding | purified CAL PDZ, TMR-peptide fluorescence polarization, 1 h | inhibition, % at 24.9 µM | 0.92% of 300,000 active;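 active = mean inhibition of at least 30% with at least half of replicates also reaching 30%; inconclusive = no clear call, values can overlap the other calls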
S100A4 MyoIIA = inhibitors of human S100A4 binding to myosin IIA peptide; P26447; S100A4/TAMRA-MyoIIA peptide fluorescence polarization; inhibition, % at 10.7 µM; 0.14% of 360,000 active;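 active = mean inhibition of at least 70% across replicates, with every replicate also reaching that level; inconclusive = mean inhibition reaches 70% but some replicates fall short; inactive = mean inhibition below 70%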
Target sequence (P26447 whole entry, looked up): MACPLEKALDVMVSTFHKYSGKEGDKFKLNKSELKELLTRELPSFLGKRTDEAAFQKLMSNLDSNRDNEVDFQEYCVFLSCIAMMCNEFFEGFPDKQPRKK
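Test system – S100A4 monomer (human) · Compound – single-point compound testing · Schedule – 5 min incubation before reading · Probe or stimulus – TAMRA-labelled myosin IIA heavy-chain peptide probe, 5 nM · Benchmarks – neutral control DMSO, positive control TFP · Medium – Calcium-containing HEPES buffer, pH 7.2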
SIRT5 block = sirtuin-5 (human) deacylase inhibition | AID 652115 | inhibition, % at 15 µM | Purified SirT5, succinyl-peptide AMC, trypsin-coupled fluorescence | Q9NXA8 | 1.1% of 330,000 active; in the data active = inhibition above about 15%; inconclusive = no clear call, values can overlap the other calls
Target sequence (Q9NXA8 whole entry, looked up): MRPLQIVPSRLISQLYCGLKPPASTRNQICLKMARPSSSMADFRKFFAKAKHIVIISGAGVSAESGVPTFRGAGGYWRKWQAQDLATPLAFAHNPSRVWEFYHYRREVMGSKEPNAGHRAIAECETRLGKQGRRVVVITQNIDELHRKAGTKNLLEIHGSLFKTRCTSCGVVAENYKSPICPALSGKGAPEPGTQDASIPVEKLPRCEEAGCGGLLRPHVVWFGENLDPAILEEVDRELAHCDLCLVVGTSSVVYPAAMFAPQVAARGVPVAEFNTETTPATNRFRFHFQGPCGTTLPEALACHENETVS
Large screens that a line does not name were inactive.

CN1C(=O)c2cc(NS(=O)(=O)c3ccc(Cl)cc3)ccc2OC[C@@H]2O[C@H](CC(=O)N3CCc4ccccc4C3)CC[C@H]21	DENV2 CPE 40 (no result: CAL PDZ FP-1, CAL PDZ FP-2)
COc1ccc(S(N)(=O)=O)cc1C(=O)NCC(C)(C)N1CCOCC1	none
C[C@@H]1CN([C@@H](C)CO)C(=O)c2cc(C#Cc3cccc(F)c3)cnc2O[C@H]1CN(C)C(=O)C1CCC1	none (no result: CAL PDZ FP-1, CAL PDZ FP-2)
C[C@@]12C(=O)Nc3ccc(Cl)cc3C(=O)N1[C@H]1c3cc(Cl)ccc3OC[C@@H]1[C@@H]2c1ccccc1	none (no result: DENV2 CPE, SIRT5 block)
CN1C(=O)c2cc(NC(=O)c3cccs3)ccc2OC[C@@H]2O[C@@H](CC(=O)NCC(F)(F)F)CC[C@@H]21	none (no result: CAL PDZ FP-1, CAL PDZ FP-2)
CC(C)C[C@H]1COc2cc(N3CC[C@H](O)C3)ccc2S(=O)(=O)N1	DENV2 CPE inconclusive, SIRT5 block 33 (no result: CAL PDZ FP-1, ERAP1 inh, CAL PDZ FP-2)
CCOCc1cc(=O)[nH]c(SC)n1	CAL PDZ FP-2 70
COC(=O)[C@]12CCCCC=C1N(Cc1cccc3ccccc13)C(=O)[C@H](CC(=O)N1CCSCC1)C2	DENV2 CPE 32 (no result: CAL PDZ FP-1, CAL PDZ FP-2)
Cc1ccccc1S(=O)(=O)/N=C(/Nc1c(C)n(C)n(-c2ccccc2)c1=O)c1ccccc1	CAL PDZ FP-2 40.1
COc1ccccc1-c1cnc2c(c1)C(=O)N([C@H](C)CO)C[C@@H](C)[C@@H](CN(C)CC1CCOCC1)O2	none (no result: CAL PDZ FP-1, CAL PDZ FP-2)
O=C(CSc1nnc(-c2ccc(Br)cc2)n1C1CCCCC1)N1CCCC1	CAL PDZ FP-2 56 (no result: ERAP1 inh, DENV2 CPE, S100A4 MyoIIA, SIRT5 block)
C=CCn1c(C)nnc1SCC(=O)NC1CC1	DENV2 CPE 93
CC(C)NC(=O)N(C)C[C@@H]1Oc2ccc(NC(=O)Cc3ccccc3)cc2CC(=O)N([C@H](C)CO)C[C@H]1C	none (no result: CAL PDZ FP-1, CAL PDZ FP-2)
CN(C)CCCNC(=O)OC1CC2CC1[C@H]1CCCCN1C2=O (stereo partly specified)	DENV2 CPE 48 (no result: CAL PDZ FP-1, CAL PDZ FP-2)
Cc1noc(C)c1S(=O)(=O)Nc1ccc2c(c1)C(=O)N([C@H](C)CO)C[C@H](C)[C@@H](CN(C)S(=O)(=O)c1cn(C)cn1)OCCCC[C@@H](C)O2	none (no result: CAL PDZ FP-1, CAL PDZ FP-2)
COCC(=O)Nc1ccc2c(c1)C(=O)N(C)C[C@@H](OC)[C@H](C)CN(Cc1ccccc1)[C@H](C)CO2	none (no result: CAL PDZ FP-1, CAL PDZ FP-2)
N#Cc1cc(Br)ccc1N=C1CCCN1c1ccccc1	DENV2 CPE 24 (no result: SIRT5 block)
CN1C2=NCCN2C(=O)c2cc(Cl)ccc21	ERAP1 inh 110.9
O=C(NCCN1CCCC1)C1CCC(=O)N(CCCN2CCOCC2)C1 (stereo unspecified)	DENV2 CPE 35.2
NC(=O)CCn1c(C(=O)c2cc(Cl)c(N)c(Cl)c2)c2ccccc2[n+]1[O-]	none
CN(C)CCC(C(=O)c1ccccc1)c1ccncc1 (stereo unspecified)	none (no result: SIRT5 block)
CN(C)CCC(C(=O)c1ccccc1)c1ccccn1 (stereo unspecified)	CAL PDZ FP-2 85 (no result: ERAP1 inh, DENV2 CPE, S100A4 MyoIIA, SIRT5 block)
COC(=O)[C@]12CCCCC=C1N(Cc1cccc3ccccc13)C(=O)[C@H](CC(=O)NCc1ccccc1)C2	none (no result: CAL PDZ FP-1, CAL PDZ FP-2)
Cc1noc(C)c1S(=O)(=O)Nc1ccc2c(c1)C(=O)N([C@@H](C)CO)C[C@@H](C)[C@@H](CN(C)C)OCCCC[C@H](C)O2	none (no result: CAL PDZ FP-1, CAL PDZ FP-2)
COc1cc(C(=O)NCCCNC(=O)c2cc(OC)c(OC)c(OC)c2)cc(OC)c1OC	none (no result: CAL PDZ FP-1, CAL PDZ FP-2)
O=C(Nc1ccc(S(=O)(=O)Nc2ncccn2)cc1)c1cc([N+](=O)[O-])ccc1Cl	none
